Sampled rows, rich in hits. Any-hit rate of the full collection: about 3.1%.
CHO parental Ca = counter-screen: ATP calcium response change in parental CHO cells; parental CHO-K1, ATP-induced calcium, Fluo-8 fluorescence; inhibition, % at 5.6 µM; 0.63% of 330,000 active; AID 463079;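 active = inhibition above that plate's mean sample inhibition plus 3 SD, cut at about 26% in these data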
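Assay system: untransfected parental CHO cell line. Also added: ATP agonist challenge. Dosing: one dose, 5.6 µM nominal. Measured by: Fluo-8 fluorescence. Read-out: % inhibition. Benchmarks: ATP wells versus no-ATP DMSO wells. Repeats: no replicates.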
OX1R antag-1 = blocks the human orexin 1 receptor; O43613; OX1R-expressing cells, FRET antagonist read-out; inhibition, % at 6.6 µM; 1.8% of 330,000 active; in the data active = inhibition mostly above about 38%, no sharp cut-off; inactive = mostly below about 40%
Target sequence (O43613 whole entry, looked up): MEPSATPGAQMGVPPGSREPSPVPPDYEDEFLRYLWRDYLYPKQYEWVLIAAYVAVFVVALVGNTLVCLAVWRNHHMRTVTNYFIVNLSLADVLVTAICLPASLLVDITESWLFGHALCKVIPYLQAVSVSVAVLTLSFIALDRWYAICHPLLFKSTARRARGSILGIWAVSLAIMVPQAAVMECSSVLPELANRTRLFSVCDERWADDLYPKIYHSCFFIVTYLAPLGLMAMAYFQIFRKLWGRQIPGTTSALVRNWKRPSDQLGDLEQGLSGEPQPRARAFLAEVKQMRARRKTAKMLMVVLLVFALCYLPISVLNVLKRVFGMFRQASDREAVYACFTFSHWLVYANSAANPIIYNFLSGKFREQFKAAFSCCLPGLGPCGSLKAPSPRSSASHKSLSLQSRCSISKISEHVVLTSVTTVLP
GPR7 antagonist = blocks human GPR7 receptor signaling; inhibition, % at 4.4 µM; 1.1% of 290,000 active; GPR7-expressing cells, fluorescence antagonist assay; P48145; AID 1861; in the data active = inhibition above about 16%, passing the limit was not always enough;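 note: cells stimulated with the agonist NPW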
GalR3 antagonist = human GalR3 antagonism; inhibition, % at 3 µM; 0.44% of 360,000 active; O60755; HEK293 GalR3-CNG cAMP membrane potential fluorescence; galR3 body fused to GalR1 C-terminus; AID 651719;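 active = inhibition above the screen-wide average plus 3 SD, cut at about 13% in these data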;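 note: forskolin and galanin both at EC90 stimulate the cells; cAMP rise reported by CNG channel membrane potential dye signal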
OX1R antag-2 = human HCRTR1 antagonism; O43613; CHO/OX1R cells, Fluo-8 calcium fluorescence, orexin A; inhibition, % at 5 µM; 0.43% of 330,000 active;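 active = inhibition above its plate's threshold, mean inhibition of all tested compounds on the plate plus 3 SD, cut at about 37% in these data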
Hits are given with their value; – = inactive; · = not tested or not shown.

SMILES	CHO parental Ca	OX1R antag-1	GPR7 antagonist	GalR3 antagonist	OX1R antag-2
O=C(Nc1cccc(S(=O)(=O)N2CCCCC2)c1)C1CCC1	–	–	·	–	–
Cc1ccc(SCC(=O)OCC(=O)N(CC(C)C)c2c(N)n(Cc3ccccc3)c(=O)[nH]c2=O)c(C)c1	–	–	·	–	–
O=[N+]([O-])c1cc(Br)c(Nc2ccccc2)c([N+](=O)[O-])c1	–	49.7	–	–	–
C=CCN=C1NC(c2cccc(C(F)(F)F)c2)C(C(=O)OC)=C(C)N1Cc1ccccc1C(F)(F)F (stereo not given)	·	·	·	–	·
O=C(Nc1ccccc1C(=O)NCCN1CCOCC1)c1cccc([N+](=O)[O-])c1	–	–	–	–	–
COc1ccc(NC(=O)COC(=O)C2CCN(C(=O)c3ccc(Cl)cc3)CC2)c([N+](=O)[O-])c1	–	38	·	–	–
COCCOc1ccc(C(F)(F)F)cc1NC(=O)c1ccc(C)cc1	38.6	–	–	–	–
CCN1C(=O)/C(=C2\C=Cc3ccccc3N2CC)SC1=S	–	–	–	–	–
Cc1ccccc1NC(=O)C1CCCN1S(=O)(=O)c1cccc2cccnc12 (stereo not given)	–	43	–	·	–
O=C(O)C1C2CCC(CC2)C1C(=O)N1CCN(Cc2ccc(F)cc2)CC1 (stereo not given)	–	–	–	–	–
N#C/C(=C\c1c[nH]c2ccc(Br)cc12)c1ccccn1	–	83	–	–	60
N#CC1=C(N)Oc2cc(O)c(Cl)cc2C1c1ccccc1F (stereo not given)	30	–	–	–	–
O=C(COC(=O)c1ccc(Br)o1)Nc1ncc([N+](=O)[O-])s1	–	41	·	–	–
COc1ccc(C2(C)NC(=O)N(CC(=O)Nc3ccc(-c4nc5ccc(C)cc5s4)cc3)C2=O)cc1 (stereo not given)	29.4	–	–	–	–
CC(Sc1nc(-c2ccccc2)cc(C(F)(F)F)n1)C(=O)N1CCCC1 (stereo not given)	–	–	–	–	–
O=C(Cn1c(=O)oc2cc(S(=O)(=O)N3CCCC3)ccc21)NC1CCCc2ccccc21 (stereo not given)	28	–	–	–	–
COc1ccc(C(=O)Nc2ccc3ccccc3n2)c(OC)c1OC	–	57	–	–	–
N#Cc1cc(C(=O)c2cc(F)ccc2O)cn(-c2nccs2)c1=O	36.9	–	–	–	–
O=C(Nc1ccccc1)Nc1ccc(-n2ccc(C(F)(F)F)n2)cc1	41.2	–	–	–	–
N#CCC(=O)Nc1ccc(C(=O)OCC(=O)c2c[nH]c3ccccc23)cc1	–	39	·	–	–
O=C(O)C(Cc1c[nH]c2ccccc12)NS(=O)(=O)c1cccc(Cl)c1Cl (stereo not given)	–	–	–	–	–
CC(=O)NS(=O)(=O)c1ccc2c(c1)C(=O)c1cc(S(=O)(=O)NC(C)=O)ccc1-2	–	58	–	–	–
O=C(/C=C/c1ccc([N+](=O)[O-])cc1)NCC1CCCO1 (stereo not given)	–	58.7	–	–	–
NC(=O)C1CCN(c2nc(-c3ccc(F)cc3)cs2)CC1	–	57.2	·	–	–
COCCN(C(=O)CCC(=O)Nc1ccccn1)C(C(=O)NCCC(C)C)c1ccc(F)cc1 (stereo not given)	–	–	–	–	–
SMILES	CHO parental Ca	OX1R antag-1	GPR7 antagonist	GalR3 antagonist	OX1R antag-2
O=C1c2cccc3c([N+](=O)[O-])ccc(c23)C(=O)N1Cc1cccnc1	·	·	24	30	·
c1cc2c3c(cccc3c1)C(N1CCCCCC1)=N2	–	–	32	–	–
CC1CC(C)CN(C(=O)CSc2nnc(N)s2)C1 (stereo not given)	–	–	–	–	–
CCN(CC(=O)Nc1c(F)cccc1F)C(=O)CNC(=O)c1ccc(Br)o1	–	60	·	–	–
Cc1nn(CC(=O)N2CCN(c3ccccn3)CC2)c(=O)c2cc3sccc3n12	–	–	–	·	–
O=C(N[C@H](C(=O)N1CCC[C@H]1C(=O)NCc1ccccc1)C1CCCCC1)c1ccc(Cl)c(Cl)c1	·	·	·	–	·
CCOC(=O)COc1cc([N+](=O)[O-])cc2cccnc12	–	42	–	–	–
CCOC(=O)C1CCN(S(=O)(=O)c2ccc3c(c2)CC(=O)N3C)CC1	–	–	–	–	–
O=C(O)c1ccccc1S(=O)(=O)CC(=O)N1CCCCC1	–	–	–	–	–
COc1cc2c(c(OC)c1OC)C1(CCCCC1)CC2NS(=O)(=O)C(C)C (stereo not given)	·	·	·	–	·
Cn1c(SCC(=O)NC2CCCCC2)nnc1-c1cc2cc(Cl)ccc2o1	–	–	–	–	–
CCCOC(=O)c1c(-c2ccccc2)nc(CC)c(C(=O)SCC)c1CCC	–	–	·	–	–
COC(=O)C1=C(C)N(Cc2ccccc2C(F)(F)F)C(=NCc2ccc(C(F)(F)F)cc2)NC1c1ccc(Cl)cc1 (stereo not given)	·	·	·	–	·
CSc1nc(N)nc(-c2cccs2)c1C#N	–	100.6	–	–	–
CCCc1cc(=O)[nH]c(Nc2ccc(Cl)cc2)n1	79.0	–	–	–	–
CC(C)/C=C1\CC/C(=C\c2ccc(N(C)C)cc2)C1=O	53	–	–	–	66
O=C(N/N=C\c1c(O)ccc2ccccc12)c1cncc(Br)c1	67.4	72.6	–	–	63.4
CCN(CC)S(=O)(=O)c1ccc(/C=C/C(=O)OCC(=O)Nc2cccnc2Cl)cc1	–	–	·	–	–
COC(=O)C1=C(C)N(C)C(=NCc2ccc(OC)cc2)NC1c1ccccc1 (stereo not given)	·	·	·	–	·
Cc1ccc(NCC(=O)N/N=C\c2ccc([N+](=O)[O-])o2)cc1	–	–	–	–	–
CCc1nn(CCCC(=O)NCc2ccccc2Br)c(=O)c2cc3occc3n12	–	–	–	–	–
Cc1cc2c(c(=O)o1)[C@@]1(C(=O)N(C)c3ccccc31)C1=C(CC(C)(C)OC1=O)O2	·	·	·	–	·
CC(C)C(NS(=O)(=O)c1ccccc1)C(=O)NC1CCCC1 (stereo not given)	–	–	–	–	–
COc1ccc(-n2c(-c3ccc(Cl)cc3)c[n+]3c2CCCCC3)cc1	–	–	–	–	–
O=C(CNC(=O)c1ccco1)N=Nc1c(O)[nH]c2ccc([N+](=O)[O-])cc12	–	62.7	–	–	–
SMILES	CHO parental Ca	OX1R antag-1	GPR7 antagonist	GalR3 antagonist	OX1R antag-2
O=C(Nc1ccc2ccccc2n1)c1ccccc1Cl	–	–	–	–	–
Cc1ccc(CNC(=O)c2ccc3nc4[nH]c5ccccc5c4nc3c2)cc1	·	·	–	–	·
COC(=O)C(=Cc1ccc(-c2ccsc2C(=O)OC)o1)C(=O)OC	–	49.9	–	–	–
Cc1c(C2(O)CCCCC2)[nH]c2ccc(C(F)(F)F)cc12	57	53	·	–	–
COc1cc2c(c(OC)c1OC)[C@@]1(c3ccccc3)CCCC[C@H]1[C@@H]2NC(=O)C(F)(F)F	·	·	·	–	·
CN(C)C=Nc1ccc2nc3c(cc2c1)[nH]c1ccccc13	–	55	–	–	–
CC(C)N(Cc1nc(-c2ccccc2)no1)C(=O)CSc1ccccc1	–	39.3	–	–	–
O=C(O)C1CCN(S(=O)(=O)c2cccc3nsnc23)CC1	–	–	–	–	–
CC(C)c1ccc(/C=C(\c2nc3ccccc3[nH]2)S(=O)(=O)c2ccccc2)cc1	–	–	28.2	–	–
O=C(CSc1cn(CCNC(=O)c2cccs2)c2ccccc12)NC1CCCCC1	–	41	–	·	–
COc1cc(/C=N/NC(=O)C(=O)/C=C2\NC3(CCCC3)Cc3ccccc32)ccc1O	–	61	–	–	–
CC(=O)c1ccc(CCCc2ccc(C(C)=O)cc2)cc1	·	·	·	–	·

Screening results deposited in PubChem by The Scripps Research Institute Molecular Screening Center.
